Data set [1] is described as follows: Half life in mouse at 3 mg/kg, iv. Format: ADME, organism-based. The settings on record: in vivo. The gist of the method: (§1)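 Mouse pharmacokinetics after single intravenous CMPF dosing at 1 or 3 mg/kg. Plasma exposure was followed over time to derive AUC, C0, terminal half-life, clearance and volume of distribution.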
Data set [2] in a line: Drug metabolism in CD1 mouse muscle assessed as loss of C2 carboxyl during fragmentation at 6 mg/kg, ip dosed once daily for 3 days followed by dosing of 1:1 mixtures of 2-(2-Carboxyethyl)-4-methyl-5-(1-propyl-1-13C)furan-3-carboxylic Acid and test compound on day 4 and 5 measured 1 hr post dose on day 5 by HPLC-MS analysis. Format: ADME, organism-based, Muscle tissue. The settings on record: in vivo. The gist of the method:
(§2)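 Mice received CMPF 6 mg/kg intraperitoneally for three days, then 1:1 labeled/unlabeled CMPF mixtures on days four and five. On day five they were euthanized 1 h post-dose, and plasma, adipose, muscle and liver were collected. Samples were analysed by HPLC-MS, with MS/MS of product ions. Metabolites were identified by the distinctive isotope patterns from the 1:1 label mixture.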

Data set [3] has as its system Liver. Put plainly: Drug metabolism in CD1 mouse liver assessed as diacylglycerol conjugate formation at 6 mg/kg, ip dosed once daily for 3 days followed by dosing of 1:1 mixtures of 2-(2-Carboxyethyl)-4-methyl-5-(1-propyl-1-13C)furan-3-carboxylic Acid and test compound on day 4 and 5 measured 1 hr post dose on day 5 by HPLC-MS analysis. Format: ADME, organism-based. The settings on record: in vivo. Summed up:
as §2

A short description of data set [4]: Drug metabolism in CD1 mouse adipose assessed as monoacylglycerol conjugate formation at 6 mg/kg, ip dosed once daily for 3 days followed by dosing of 1:1 mixtures of 2-(2-Carboxyethyl)-4-methyl-5-(1-propyl-1-13C)furan-3-carboxylic Acid and test compound on day 4 and 5 measured 1 hr post dose on day 5 by HPLC-MS analysis. Format: ADME, organism-based, Adipose tissue. The settings on record: in vivo. The gist of the method:
as §2

The test system of data set [5] is Liver. In words: Drug metabolism in CD1 mouse liver assessed as loss of C2 carboxyl during fragmentation at 6 mg/kg, ip dosed once daily for 3 days followed by dosing of 1:1 mixtures of 2-(2-(Carboxy-13C)ethyl)-4-methyl-5-propylfuran-3-carboxylic-2-13C Acid and test compound on day 4 and 5 measured 1 hr post dose on day 5 by HPLC-MS analysis. Format: ADME, organism-based. The settings on record: in vivo. The gist of the method: as §2

A further data set has as its system Hepatocyte. In words: Cytotoxicity against mouse primary hepatocytes assessed as fold change in capase3/7 activity by Caspase-Glo 3/7 assay relative to DMSO. Format: cell-based.
Data set [6] relates to Plasma. In words: Plasma concentration in human. Format: ADME, cell-free.
A short description of data set [7]: Volume of distribution in mouse at 3 mg/kg, iv. Format: ADME, organism-based. The settings on record: in vivo. Summed up:
as §1

Data set [8] concerns Plasma. Put plainly: Drug metabolism in CD1 mouse plasma assessed as oxidative metabolites formation at 6 mg/kg, ip dosed once daily for 3 days followed by dosing of 1:1 mixtures of 2-(2-Carboxyethyl)-4-methyl-5-(1-propyl-1-13C)furan-3-carboxylic Acid and test compound on day 4 and 5 measured 1 hr post dose on day 5 by HPLC-MS analysis. Format: ADME, organism-based. The settings on record: in vivo. Summed up:
(§3)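 CMPF given 6 mg/kg i.p. once daily for three days. On days four and five, 1:1 mixtures of stable-isotope-labelled and unlabelled CMPF were dosed. Mice were killed 1 h after the day-five dose. Plasma, adipose, muscle and liver were collected and analysed by HPLC-MS (MS/MS for product ions). Metabolites were identified by their distinctive isotope patterns from the labelled/unlabelled mixture.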

The subject of data set [9] is Liver. Put plainly: Drug metabolism in CD1 mouse liver assessed as diacylglycerol conjugate formation at 6 mg/kg, ip dosed once daily for 3 days followed by dosing of 1:1 mixtures of 2-(2-(Carboxy-13C)ethyl)-4-methyl-5-propylfuran-3-carboxylic-2-13C Acid and test compound on day 4 and 5 measured 1 hr post dose on day 5 by HPLC-MS analysis. Format: ADME, organism-based. The settings on record: in vivo. The gist of the method:
as §2

Data set [10] has as its system Plasma. In words: Drug metabolism in CD1 mouse plasma assessed as diacylglycerol conjugate formation at 6 mg/kg, ip dosed once daily for 3 days followed by dosing of 1:1 mixtures of 2-(2-(Carboxy-13C)ethyl)-4-methyl-5-propylfuran-3-carboxylic-2-13C Acid and test compound on day 4 and 5 measured 1 hr post dose on day 5 by HPLC-MS analysis. Format: ADME, organism-based. The settings on record: in vivo. Summed up:
as §3

The test system of data set [11] is Plasma. In words: Drug metabolism in CD1 mouse plasma assessed as oxidative metabolites formation at 6 mg/kg, ip dosed once daily for 3 days followed by dosing of 1:1 mixtures of 2-(2-(Carboxy-13C)ethyl)-4-methyl-5-propylfuran-3-carboxylic-2-13C Acid and test compound on day 4 and 5 measured 1 hr post dose on day 5 by HPLC-MS analysis. Format: ADME, organism-based. The settings on record: in vivo. The gist of the method:
as §3

Data set [12] can be described thus: Drug metabolism in CD1 mouse muscle assessed as monoacylglycerol conjugate formation at 6 mg/kg, ip dosed once daily for 3 days followed by dosing of 1:1 mixtures of 2-(2-Carboxyethyl)-4-methyl-5-(1-propyl-1-13C)furan-3-carboxylic Acid and test compound on day 4 and 5 measured 1 hr post dose on day 5 by HPLC-MS analysis. Format: ADME, organism-based, Muscle tissue. The settings on record: in vivo. Summed up: as §2

Data set [13] can be described thus: Suppression of high glucose stimulated insulin secretion in mouse pancreatic islets at 200 uM treated for 24 hrs followed by glucose stimulation for 20 mins by HTRF assay relative to control. Format: ADME, cell-based. The settings on record: pancreatic islet. Summed up:
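Mouse islet screening assay in high-glucose (20 mM) medium with compounds at 200 µM. Insulin secretion is expressed as fold change relative to vehicle. Mean of n = 4 experiments with SEM; significance by Student's t-test, p ≤ 0.05.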

The nature of data set [14]: Initial plasma concentration in mouse at 3 mg/kg, iv. Format: ADME, organism-based. Summed up:
as §1

For data set [15], the system named is Plasma. In words: Drug metabolism in CD1 mouse plasma assessed as loss of C2 carboxyl during fragmentation at 6 mg/kg, ip dosed once daily for 3 days followed by dosing of 1:1 mixtures of 2-(2-Carboxyethyl)-4-methyl-5-(1-propyl-1-13C)furan-3-carboxylic Acid and test compound on day 4 and 5 measured 1 hr post dose on day 5 by HPLC-MS analysis. Format: ADME, organism-based. The settings on record: in vivo. The gist of the method: as §3

For data set [16], the system named is Liver. In words: Drug metabolism in CD1 mouse liver assessed as glycerol conjugate formation at 6 mg/kg, ip dosed once daily for 3 days followed by dosing of 1:1 mixtures of 2-(2-Carboxyethyl)-4-methyl-5-propyl-(3-13C-furan)-3-13Ccarboxylateand test compound on day 4 and 5 measured 1 hr post dose on day 5 by HPLC-MS analysis. Format: ADME, organism-based. The settings on record: in vivo. The gist of the method:
as §2

A short description of data set [17]: Drug metabolism in CD1 mouse muscle assessed as glycerol conjugate formation at 6 mg/kg, ip dosed once daily for 3 days followed by dosing of 1:1 mixtures of 2-(2-Carboxyethyl)-4-methyl-5-(1-propyl-1-13C)furan-3-carboxylic Acid and test compound on day 4 and 5 measured 1 hr post dose on day 5 by HPLC-MS analysis. The settings on record: in vivo. Format: ADME, organism-based, Muscle tissue. The gist of the method:
as §2

A short description of data set [18]: Drug metabolism in CD1 mouse muscle assessed as glycerol conjugate formation at 6 mg/kg, ip dosed once daily for 3 days followed by dosing of 1:1 mixtures of 2-(2-(Carboxy-13C)ethyl)-4-methyl-5-propylfuran-3-carboxylic-2-13C Acid and test compound on day 4 and 5 measured 1 hr post dose on day 5 by HPLC-MS analysis. Format: ADME, organism-based, Muscle tissue. The settings on record: in vivo. Summed up: as §2

Data set [19] relates to Liver. In words: Drug metabolism in CD1 mouse liver assessed as diacylglycerol conjugate formation at 6 mg/kg, ip dosed once daily for 3 days followed by dosing of 1:1 mixtures of 2-(2-Carboxyethyl)-4-methyl-5-propyl-(3-13C-furan)-3-13Ccarboxylateand test compound on day 4 and 5 measured 1 hr post dose on day 5 by HPLC-MS analysis. The settings on record: in vivo. Format: ADME, organism-based. The gist of the method: as §2

Data set [20] can be described thus: Initial plasma concentration in mouse at 1 mg/kg, iv. Format: ADME, organism-based. Summed up: as §1

The half-life is the time in which the quantity being followed falls by half. The term Vd denotes a proportionality between amount in the body and measured concentration, not a real space. Lower therefore signals little distribution into tissue.

Turning to `CCCc1oc(CCC(=O)O)c(C(=O)O)c1C`, in [1], the half-life was 3.27 h. Moreover, the Drug metabolism entry was “Metabolite_Detected” in [2]; “Metabolite_Notdetected” in the data set with Liver [3]; “Metabolite_Notdetected” in data set [4]; “Metabolite_Detected” in the data set with Liver [5]; “Metabolite_Notdetected” in the data set on Plasma [8]; “Metabolite_Notdetected” in the data set with Liver [9]. The Drug metabolism result in the data set on Plasma [10] is “Metabolite_Notdetected”; in the data set with Plasma [11], “Metabolite_Notdetected”; in data set [12] it was “Metabolite_Notdetected”; with Plasma [15], “Metabolite_Detected”; in the data set with Liver [16], “Metabolite_Notdetected”; in [17] it was “Metabolite_Notdetected”. Moreover, the Drug metabolism result (in data set [18]; in the data set on Liver [19]) was “Metabolite_Notdetected” throughout. Moreover, the fold change (FC) in the data set on Hepatocyte is 0.7 to 0.8. In the data set with Plasma [6], the concentration lay in the range of 20 to 40 µM. This molecule displayed a distribution volume (Vd) in data set [7] of 0.2 L/kg. In data set [13], the Activity entry is “Toxic”. Also, the C0 in [14] was found to be 130 µM; in data set [20] it was 53.3 µM.

(Values after ChEMBL document CHEMBL4004837, “Synthesis and Characterization of Urofuranoic Acids: In Vivo Metabolism of 2-(2-Carboxyethyl)-4-methyl-5-propylfuran-3-carboxylic Acid (CMPF) and Effects on in Vitro Insulin Secretion” (J Med Chem, 2017).)
